How the values were obtained:
[1] = tested on: Botrytis cinerea; experiment: Antifungal activity against Botrytis cinerea at 50 mg/L relative to control; assay type: functional
[2] = tested on: Fusarium graminearum; experiment: Antifungal activity against Gibberella zeae at 50 mg/L relative to control; assay type: functional
[3] = tested on: Botryosphaeria berengeriana; experiment: Antifungal activity against Botryosphaeria berengeriana at 50 mg/L relative to control; assay type: functional
[4] = tested on: Bipolaris maydis; experiment: Antifungal activity against Bipolaris maydis at 50 mg/L relative to control; assay type: functional
[5] = tested on: KB; experiment: Cytotoxicity against human KB cells after 72 hrs MTT assay; assay type: functional, cell-based
In short: (§1)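 MTT read-out after 72 h exposure to compound. KB are drug-sensitive human oral carcinoma cells. KBv200 are the vincristine-induced multidrug-resistant derivative overexpressing ABCB1. Values are means of three independent experiments, each run in quadruplicate, with coefficients of variation below 10%.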

[6] = Cytotoxicity against multi-drug resistant human KBv200 cells after 72 hrs by MTT assay; assay type: functional, cell-based; conditions: KBv200, 72 h; in short: as §1
[7] = tested on: Rhizoctonia solani; experiment: Antifungal activity against Rhizoctonia solani at 50 mg/L relative to control; assay type: functional

Row | Structure (SMILES) | inhibition at 50 µg/mL [1] | inhibition at 50 µg/mL [2] | inhibition at 50 µg/mL [3] | inhibition at 50 µg/mL [4] | IC50 [5] | IC50 [6] | inhibition at 50 µg/mL [7]
1 | Cc1nc2sc3c(c2c2nc(Oc4ccccc4)n(-c4ccccc4)c(=O)c12)CCCC3 | 85% | 15% | 56% | 76% | 54.2 µM | 61.9 µM | 65%
2 | Cc1ccc(Oc2nc3c(c(C)nc4sc5c(c43)CCCC5)c(=O)n2-c2ccccc2)cc1 | 80% | 31% | 56% | 76% | 48.3 µM | 67.3 µM | 61%
3 | Cc1nc2sc3c(c2c2nc(Oc4ccc([N+](=O)[O-])cc4)n(-c4ccccc4)c(=O)c12)CCCC3 | 85% | 46% | 61% | 67% | > 100 µM | > 100 µM | 68%
4 | Cc1cc(Oc2nc3c(c(C)nc4sc5c(c43)CCCC5)c(=O)n2-c2ccccc2)ccc1Cl | 73% | 31% | 39% | 52% | 84.3 µM | 72.2 µM | 22%
5 | CCCNc1nc2c(c(C)nc3sc4c(c32)CCCC4)c(=O)n1-c1ccccc1 | 57% | 20% | 29% | 47% | 17.4 µM | 25.4 µM | 24%
6 | Cc1cccc(Oc2nc3c(c(C)nc4sc5c(c43)CCCC5)c(=O)n2-c2ccccc2)c1 | 99% | 65% | 78% | 81% | > 100 µM | > 100 µM | 91%
7 | Cc1nc2sc3c(c2c2nc(Oc4cccc(F)c4)n(-c4ccccc4)c(=O)c12)CCCC3 | 98% | 58% | 78% | 90% | > 100 µM | > 100 µM | 84%
8 | Cc1ccc(Cl)c(Oc2nc3c(c(C)nc4sc5c(c43)CCCC5)c(=O)n2-c2ccccc2)c1 | 88% | 23% | 50% | 48% | > 100 µM | > 100 µM | 63%
9 | O=c1[nH]cc(F)c(=O)[nH]1 [FLUOROURACIL] |  |  |  |  | 12.5 µM |  | 
10 | Cc1nc2sc3c(c2c2nc(Oc4ccc(F)cc4Cl)n(-c4ccccc4)c(=O)c12)CCCC3 | 88% | 54% | 67% | 67% | > 100 µM | > 100 µM | 79%
11 | CCCCNc1nc2c(c(C)nc3sc4c(c32)CCCC4)c(=O)n1-c1ccccc1 | 100% | 83% | 76% | 79% | 32 µM | 32.8 µM | 89%
12 | Cc1nc2sc3c(c2c2nc(Oc4ccc(Br)cc4)n(-c4ccccc4)c(=O)c12)CCCC3 | 83% | 65% | 83% | 81% | 68.9 µM | > 100 µM | 68%
13 | Cc1nc2sc3c(c2c2nc(Oc4ccc(F)cc4F)n(-c4ccccc4)c(=O)c12)CCCC3 | 78% | 38% | 50% | 71% | > 100 µM | > 100 µM | 63%
14 | COc1cccc(Oc2nc3c(c(C)nc4sc5c(c43)CCCC5)c(=O)n2-c2ccccc2)c1 | 66% | 42% | 67% | 76% | > 100 µM | > 100 µM | 76%
15 | Cc1nc2sc3c(c2c2nc(Oc4cc(F)cc(F)c4)n(-c4ccccc4)c(=O)c12)CCCC3 | 83% | 31% | 61% | 48% | 52.5 µM | 39.9 µM | 74%
16 | CC(C)(C)C(=O)C(Oc1ccc(Cl)cc1)n1cncn1 (configuration not stated) [TRIADIMEFON] | 78% | 59% |  |  |  |  | 91%

From ChEMBL document CHEMBL1156123, “A facile synthesis and biological activity of novel tetrahydrobenzo[4',5']thieno[3',2':5,6]pyrido[4,3-d]pyrimidin-4(3H)-ones” (Bioorg Med Chem Lett, 2009)
